Data: the RNAGym collection of RNA variant scans (doi:10.1126/science.aae0568)
Fewer inactive variants are shown than the library holds.

B1: tRNA (parent)
chain: GUUCCGUUGGCGUAAUGGUAACGCGUCUCCCUCCUAAGGAGAAGACUGCGGGUUCGAGUCCCGUACGGAACG

Variants of: B1
Assay: yeast fitness relative to wild type (ratio to wild type); higher = fitter; tRNA-Arg(CCU), competitive growth, 37 C, YPD
Summary of the method: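 A pool of Saccharomyces cerevisiae strains, each with a tRNA-Arg(CCU) gene variant at the native genomic locus, was competed in YPD at 37°C for 24 hours across six parallel replicates. The variants had been chemically synthesised at a 3% per-site mutation rate over 69 sites, and gene amplicons before and after competition were read by 100-nucleotide paired-end sequencing. Darwinian fitness relative to wild type rested on changes in genotype frequencies. Genotypes required ≥ 100 starting reads, and estimates < 0.5 were set to 0.5.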

Compared with A21C A43G G58A, A21C A43G G58C is lower in yeast fitness: 0.892 for the first, no more than 0.5 for the second.

A20U C22U C24U and A20G C31U A42U C46U U59G A65U cannot be ordered by yeast fitness: no more than 0.5 for the first, no more than 0.5 for the second.

Compared with A20U U32A C66U, A20U C34U C46U G51A C66U is lower in yeast fitness: 0.554 for the first, no more than 0.5 for the second.

Compared with A20U G50A A57U C60G A65U, A20U G23A C66U is higher in yeast fitness: 0.531 for the first, 0.55 for the second.

A21C A36C U47A C62G and A20U C24U A43G U59A cannot be ordered by yeast fitness: no more than 0.5 for the first, no more than 0.5 for the second.

Compared with A20G G51C G67A, A20U G50A G68C is lower in yeast fitness: 0.534 for the first, no more than 0.5 for the second.

Compared with A20U C66U A70U, A20U C27G C29A is lower in yeast fitness: 0.646 for the first, no more than 0.5 for the second.

A20U A40U U59A and A21C A42U G44C U53C cannot be ordered by yeast fitness: no more than 0.5 for the first, no more than 0.5 for the second.

A20U C27G C49A and A20G U32G G58C C61A A65U cannot be ordered by yeast fitness: no more than 0.5 for the first, no more than 0.5 for the second.

A20U A43U C55A U64A and A20G U54G C66G cannot be ordered by yeast fitness: no more than 0.5 for the first, no more than 0.5 for the second.

Going from A20G C34A A42U G58A C62U G63A to A20U G41C G51C C62G, the yeast fitness rises from 0.583 to 0.735.

Compared with A20G C34A, A20U A43G G58A is higher in yeast fitness: 0.69 for the first, 0.91 for the second.

Compared with A20G U26C, A20U C24G C31A G58C is lower in yeast fitness: 0.984 for the first, 0.504 for the second.

First: A20U A40G A57G
Second: A20U U54A
The yeast fitness of the first is lower: 0.67 for the first, 0.699 for the second.

Going from A20U C31G to A20U C31U G38C, the yeast fitness falls from 0.865 to 0.553.

A20G C34G G41C G52A and A20U C29U C30G C34A U35A G48C cannot be ordered by yeast fitness: no more than 0.5 for the first, no more than 0.5 for the second.

Going from A21C C22G to A21C C22U, the yeast fitness rises from 0.564 to 0.664.

Going from A20U G68A A69C to A21C C24A A65C, the yeast fitness falls from 0.639 to no more than 0.5.

Compared with A21C C22U C31U C33U C62A, A20U C46U C55G is lower in yeast fitness: 0.61 for the first, 0.539 for the second.

Going from A20G G67A A69U to A21C A43G C60G A65G, the yeast fitness falls from 0.516 to no more than 0.5.

Going from A20G U35C A70U to A20U C66A, the yeast fitness falls from 0.629 to 0.612.

First: A20U U28C A69C
Second: A20U C31G C55G C60G C66U A70U
The yeast fitness of the first is higher: 0.699 for the first, no more than 0.5 for the second.

First: A20U A36G C55G
Second: A20U A37U U59C
The yeast fitness of the first is lower: 0.579 for the first, 0.675 for the second.

Going from A20U C29G C49G G63C to A20U G67A, the yeast fitness rises from 0.543 to 0.657.

Compared with A20U G67C, A21C C22G G38C G51C is lower in yeast fitness: 0.732 for the first, no more than 0.5 for the second.

Compared with A21C A37G C49A C60G C66A, A20G C33U G52A G63A is higher in yeast fitness: no more than 0.5 for the first, 0.707 for the second.

Compared with A20U A45C A65C, A20U A37C A43U is lower in yeast fitness: 0.63 for the first, 0.59 for the second.

A20U G38A A57U and A20G C31U A36C C61U A65C cannot be ordered by yeast fitness: no more than 0.5 for the first, no more than 0.5 for the second.

First: A20U C27U C61G
Second: A21C C24U U32A G41A C62G
The yeast fitness of the first is higher: 0.647 for the first, no more than 0.5 for the second.

Compared with A20G C60G G68A, A20U A42G A65G is higher in yeast fitness: no more than 0.5 for the first, 0.689 for the second.

Going from A20G U26A A70U to A20G G25A C49U, the yeast fitness rises from 0.717 to 0.781.

Compared with A20G G44A U54C, A20U G63C is lower in yeast fitness: 0.712 for the first, 0.649 for the second.

A20U G38C C46A and A21C C22U G38C A40C cannot be ordered by yeast fitness: no more than 0.5 for the first, no more than 0.5 for the second.

Going from A20G U59A A70C to A20G U35A A37G A43U A45C, the yeast fitness falls from 0.646 to no more than 0.5.

A20U G39C A40G C49U C55G and A20U C22G U47C cannot be ordered by yeast fitness: no more than 0.5 for the first, no more than 0.5 for the second.

Going from A20U A70C to A20U U28G U32G C34G C66U, the yeast fitness falls from 0.977 to no more than 0.5.

Compared with A21C C27A U28A A45G A69C, A20G G68A is higher in yeast fitness: no more than 0.5 for the first, 0.917 for the second.

Going from A20U G67A A70G to A20U C30A G52A A65U, the yeast fitness falls from 0.882 to no more than 0.5.

First: A20G G52C
Second: A21C C24A G39A
The yeast fitness of the first is higher: 0.613 for the first, no more than 0.5 for the second.

A20U G38C A45C C60G and A20U A40G A42G G50A cannot be ordered by yeast fitness: no more than 0.5 for the first, no more than 0.5 for the second.

A20G C33G G56A A65C and A20U U32G U35A C62U A69C cannot be ordered by yeast fitness: no more than 0.5 for the first, no more than 0.5 for the second.

First: A20G G23C
Second: A20G G23A
The yeast fitness of the first is lower: 0.727 for the first, 0.89 for the second.

Going from A20U A21G C22A C49G to A20U U35C G44C, the yeast fitness rises from no more than 0.5 to 0.592.

Going from A21C C24G U32A A42C A65U to A20G C31U A69C, the yeast fitness rises from 0.543 to 0.833.

First: A20G C60G C66G A69G
Second: A20U C33A G44A C62U
The yeast fitness of the first is higher: 0.554 for the first, no more than 0.5 for the second.

First: A21C C27G
Second: A21C C24U C46U C60U
The yeast fitness of the first is higher: 0.537 for the first, no more than 0.5 for the second.

First: A20U A45U
Second: A20U G25A G67U
The yeast fitness of the first is higher: 0.777 for the first, 0.673 for the second.

A21C C22A C60U and A20U C29G A37G G44A G63A cannot be ordered by yeast fitness: no more than 0.5 for the first, no more than 0.5 for the second.

A20U U26C C30A U47A A65U and A20U G41C C46U C66A cannot be ordered by yeast fitness: no more than 0.5 for the first, no more than 0.5 for the second.

Compared with A20U A43G A70U, A20U G41C is higher in yeast fitness: 0.661 for the first, 0.753 for the second.

Going from A20U U28C to A21C C24U U32A C62G G63A, the yeast fitness falls from 0.934 to no more than 0.5.

A21C A57U C62U and A20U C30G C33A G50A G52A C60U C61G G67A cannot be ordered by yeast fitness: no more than 0.5 for the first, no more than 0.5 for the second.

Going from A21C C22U C31U C33U G48C to A20G G63A A70G, the yeast fitness rises from no more than 0.5 to 0.634.

Compared with A20U C34G A36C C55U, A20U G48A is higher in yeast fitness: 0.528 for the first, 0.922 for the second.

Compared with A20G C34G A43U C66U, A20U G68U is higher in yeast fitness: 0.546 for the first, 0.792 for the second.

A20U C34U G58C and A20G C49U U53G A65G cannot be ordered by yeast fitness: no more than 0.5 for the first, no more than 0.5 for the second.

A20G U47C U54G C66G and A20U C29G U47C C49G G63C cannot be ordered by yeast fitness: no more than 0.5 for the first, no more than 0.5 for the second.

Compared with A20U A43U C49A G58C, A20G G38C A40C is higher in yeast fitness: 0.535 for the first, 0.662 for the second.

Compared with A21C A40U, A21C A40G is higher in yeast fitness: 0.807 for the first, 0.818 for the second.

Going from A20U A36G A70U to A20G C34G A42C A43U, the yeast fitness falls from 0.626 to 0.604.

A20U C27U U32C G52C and A21C A36G G67C cannot be ordered by yeast fitness: no more than 0.5 for the first, no more than 0.5 for the second.

A20U C31A G41A and A20U A21G C29G C49G G63C cannot be ordered by yeast fitness: no more than 0.5 for the first, no more than 0.5 for the second.

A20U U54C G63U and A20U C46G G51C C61U cannot be ordered by yeast fitness: no more than 0.5 for the first, no more than 0.5 for the second.

Going from A20U A42U U59A to A21C A37C C55A G58A, the yeast fitness falls from 0.59 to 0.515.

First: A20U C31U G56A A69C
Second: A20U C34G G48C
The yeast fitness of the first is lower: no more than 0.5 for the first, 0.53 for the second.

First: A20U C30G A69U
Second: A20G C62U
The yeast fitness of the first is lower: 0.59 for the first, 1.05 for the second.

First: A20U C30G
Second: A20U A45C G52C
The yeast fitness of the first is higher: 0.61 for the first, 0.568 for the second.

Going from A20U C46U to A20U U28G U32G C34G, the yeast fitness falls from 0.995 to 0.513.

First: A20U A21U C33G U35G G50U G68A
Second: A20G U53C C55A
The yeast fitness of the first is higher: 0.637 for the first, no more than 0.5 for the second.

A20U A21C C27A G41A and A20G C33U C61G G68C cannot be ordered by yeast fitness: no more than 0.5 for the first, no more than 0.5 for the second.

A20U A42U G67A G68C and A20U C29U A57G A65G cannot be ordered by yeast fitness: no more than 0.5 for the first, no more than 0.5 for the second.

Compared with A21C A45C, A20U C31U G56A C61U is lower in yeast fitness: 0.73 for the first, no more than 0.5 for the second.

Going from A20U C49G to A20U U28A C33U, the yeast fitness falls from 0.752 to no more than 0.5.

First: A20G C31U G41C A43C C60G
Second: A20G U28G
The yeast fitness of the first is lower: no more than 0.5 for the first, 0.86 for the second.

Compared with A20G U28A, A20U C61U C66U is lower in yeast fitness: 0.807 for the first, 0.559 for the second.

Going from A20U C22G A40G to A20G C34A A57U, the yeast fitness falls from 0.745 to no more than 0.5.

First: A20G G67A
Second: A20U U26A C55U
The yeast fitness of the first is higher: 0.95 for the first, 0.747 for the second.

Going from A20U G44C C60A to A20U G25A A69U, the yeast fitness rises from 0.617 to 0.838.

Going from A20G G50A U59C to A20G G25C C33U C49A U53A G67A, the yeast fitness falls from 0.571 to no more than 0.5.

Going from A20G C34G U47C to A20U U28C A40U C62G, the yeast fitness rises from no more than 0.5 to 0.533.

First: A20U A37U
Second: A21C A70C
The yeast fitness of the first is higher: 0.811 for the first, 0.798 for the second.

A20U C31A C33G G56A and A21C C22G A70C cannot be ordered by yeast fitness: no more than 0.5 for the first, no more than 0.5 for the second.

Going from A20U C27U to A20U C27A, the yeast fitness falls from 1.05 to 0.717.

A20G U53C showed a yeast fitness of 0.682.
